In general, IC50 refers to the concentration at which inhibition is half-maximal. Low values mean inhibition by little substance, high ones a need for much substance. The EC50 is the concentration that produces a half-maximal response. The term CC50 denotes the concentration giving 50% cytotoxicity. Low readings indicate harm at low concentration, high ones better tolerance by the cells. For orientation: inhibition means how much of the control response was suppressed.

Series [1] addresses Human immunodeficiency virus type 1 integrase (Human immunodeficiency virus 1, UniProt Q7ZJM1). The series can be described thus: Inhibition of HIV-1 integrase strand transfer activity preincubated for 30 mins followed by addition of FITC-labelled dsDNA for 1 hr by microplate reader analysis.
Series [2] concerns the target Human immunodeficiency virus type 1 integrase (Human immunodeficiency virus 1, UniProt Q7ZJM1, G140S). The series can be described thus: Inhibition of HIV-1 integrase G140S mutant strand transfer activity preincubated for 30 mins followed by addition of FITC-labelled dsDNA for 1 hr by microplate reader analysis.
Series [3] deals with Human immunodeficiency virus 1. The series can be described thus: Antiviral activity against HIV-1 infected in human TZM-bl cells assessed as inhibition of viral replication for 48 hrs by bright-Glo luciferase assay. The conditions noted are these: Human immunodeficiency virus 1, TZM-bl. The format is functional, organism-based. The procedure, abridged: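 Antiviral screen in TZM-bl cells, a HeLa clone engineered to express CD4 and CCR5 receptors. Activity is reported as EC50 in μM.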

Series [4] in a line: Cytotoxicity against human TZM-bl cells after 48 hrs by Cell-titerGlo assay. In kind it is cell-based.
The nature of series [5]: Therapeutic index, ratio of CC50 for human TZM-bl cells to EC50 for HIV-1 infected in TZM-bl cells. In kind it is cell-based. The following applies: read-out: Ratio CC50/EC50. A digest of the protocol:
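Index calculated as CC50/EC50, both measured in TZM-bl cells; CC50 is cell-based cytotoxicity at 48 h.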

In series [6] the test system is Human immunodeficiency virus 1. The series can be described thus: Antiviral activity against HIV-1 NL4-3 infected in human jurkat cells assessed as decrease in p24 level at 10 uM after 48 hrs by western blot analysis. The conditions noted are these: Human immunodeficiency virus 1, NL4-3, Jurkat. In kind it is functional. A digest of the protocol: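 Jurkat cells were treated with compound at 10 μM or left untreated, then infected at MOI 1 with VSV-G-pseudotyped pNL4-3 (WT HIV-1). Supernatants were pelleted, solubilized in lysis buffer and probed on Western blot with a p24 antibody. Band intensity was quantified by densitometry as percent p24 relative to the untreated infected control, with significance at p < 0.05.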
(In western blotting, separated proteins are transferred to a membrane and probed.)

A short description of series [7]: Cytotoxicity against human Jurkat cells after 48 to 72 hrs by MTT assay. In kind it is cell-based. A general note: Tetrazolium dyes change colour on reduction, which living cells bring about.

Chain of Human immunodeficiency virus type 1 integrase (Human immunodeficiency virus 1, UniProt Q7ZJM1, G140S) (Q7ZJM1 entry or part of it G140S): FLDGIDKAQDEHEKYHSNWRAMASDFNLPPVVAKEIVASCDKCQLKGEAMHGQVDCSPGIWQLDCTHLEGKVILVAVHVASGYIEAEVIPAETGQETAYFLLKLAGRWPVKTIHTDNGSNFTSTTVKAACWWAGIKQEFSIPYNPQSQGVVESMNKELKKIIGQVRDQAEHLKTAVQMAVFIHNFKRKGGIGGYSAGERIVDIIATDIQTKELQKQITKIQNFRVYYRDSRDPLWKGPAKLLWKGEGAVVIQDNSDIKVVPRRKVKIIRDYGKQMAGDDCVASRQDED
Chain of Human immunodeficiency virus type 1 integrase (Human immunodeficiency virus 1, UniProt Q7ZJM1) (Q7ZJM1 whole entry): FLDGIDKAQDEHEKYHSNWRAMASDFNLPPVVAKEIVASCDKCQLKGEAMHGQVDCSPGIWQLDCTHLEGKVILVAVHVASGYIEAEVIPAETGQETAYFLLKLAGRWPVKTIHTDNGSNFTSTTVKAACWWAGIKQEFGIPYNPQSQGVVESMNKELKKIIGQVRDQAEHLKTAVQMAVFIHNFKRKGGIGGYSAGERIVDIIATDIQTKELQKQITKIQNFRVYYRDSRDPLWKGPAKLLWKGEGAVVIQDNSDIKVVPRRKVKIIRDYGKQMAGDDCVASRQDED

For `COc1ccc(C2=Cc3ccc(F)cc3C(CC(=O)CO)N2c2ccc(C#N)cc2)cc1` (stereo not drawn), the figures for the IC50 in series [1] and in series [2] were 7.6 µM and 7 µM, respectively. The concentration giving a half-maximal response (EC50) in series [3] came to 29.1 µM. The molecule further gave a CC50 at 48 h in series [4] of 39.7 µM. In addition, in series [5], the selectivity ratio worked out at 1.3.

Turning to `COc1ccc(C2=Cc3ccc([N+](=O)[O-])cc3C(CC(C)=O)N2c2ccc(C#N)cc2)cc1` (stereo not drawn), the IC50 in series [1] was determined as 2.9 µM; in series [2], 2.8 µM. The EC50 in series [3] came to 22.5 µM. For the same molecule, half-maximal cytotoxicity in series [4] (CC50 at 48 h) was put at 15.4 µM. Also, in series [5], the selectivity ratio stood at 0.6.

`COc1ccc(C2=Cc3ccc(F)cc3C(CC(=O)C(C)O)N2c2ccc(Cl)cc2)cc1` (stereo not drawn): the IC50 was 11.8 µM in series [1] and 10.8 µM in series [2]. Besides, the half-maximal cytotoxic concentration (CC50) at 48 h in series [4] worked out at 9.9 µM.

Take `Cc1nnc(C(=O)NC(C)(C)c2nc(C(=O)NCc3ccc(F)cc3)c(O)c(=O)n2C)o1`: in series [3], the EC50 amounted to 0.15 µM. The CC50 at 48 h in series [4] is greater than 200 µM. Moreover, the inhibition at 10 µM in series [6] is 92%. Further, the CC50 in series [7] is greater than 120 µM.

Turning to `COc1ccc(C2=Cc3ccc([N+](=O)[O-])cc3C(CC(C)=O)N2c2ccc(F)cc2)cc1` (stereo not drawn), the IC50 in series [1] was found to be 0.46 µM; in series [2], 0.64 µM. In addition, in series [3], the EC50 stood at 36.3 µM. Further, the CC50 at 48 h in series [4] was 7.7 µM. In series [5], the selectivity ratio is 0.2. Besides, the CC50 in series [7] came out at 16.4 µM.

As to `COc1ccc(C2=Cc3ccc(F)cc3C(CC(=O)C(C)O)N2c2ccc([N+](=O)[O-])cc2)cc1` (stereo not drawn), the IC50 came out at 5.2 µM in series [1] and 5.5 µM in series [2]. In addition, the EC50 in series [3] stood at 12.7 µM. The CC50 at 48 h in series [4] was determined as 10.1 µM. Moreover, the selectivity ratio in series [5] stood at 0.7. For the same molecule, the CC50 in series [7] turned out to be 6.1 µM.

As for `COc1ccc(C2=Cc3ccc(F)cc3C(CC(=O)CO)N2c2ccc(O)cc2)cc1` (stereo not drawn), the IC50 in series [1] was found to be 22.1 µM; in series [2], 20.1 µM. Also, the EC50 in series [3] turned out to be 24.4 µM. In series [4], this molecule came in with a CC50 at 48 h of 47.7 µM. In addition, the selectivity ratio in series [5] came to 1.9.

The molecule `COc1ccc(C2=Cc3ccc(F)cc3C(CC(C)=O)N2c2ccc([N+](=O)[O-])cc2)cc1` (stereo not drawn) had a CC50 at 48 h in series [4] of 11.2 µM.

With `COc1ccc(C2=Cc3ccc([N+](=O)[O-])cc3C(CC(C)=O)N2c2ccc(O)cc2)cc1` (stereo not drawn), the IC50 in series [1] worked out at 6.6 µM; in series [2], 7.6 µM. Moreover, the EC50 in series [3] was 31.4 µM. Also, half-maximal cytotoxicity in series [4] (CC50 at 48 h) was put at 23.5 µM. Moreover, the selectivity ratio in series [5] came to 0.7.

For the molecule `COc1ccc(C2=Cc3ccc(F)cc3C(CC(=O)C(C)O)N2c2ccc(F)cc2)cc1` (stereo not drawn), the IC50 in series [1] worked out at 7.9 µM; in series [2], 8 µM. Further, the EC50 in series [3] turned out to be 11.7 µM. Further, the CC50 at 48 h in series [4] was found to be 14 µM. Further, in series [5], the selectivity ratio is 1.1. In series [7], this molecule yielded a CC50 of 1.81 µM.

On to `COc1ccc(C2=Cc3ccc(F)cc3C(CC(=O)C(C)O)N2c2ccc(C#N)cc2)cc1` (stereo not drawn), for which the results for the IC50 in series [1] and in series [2] were 22.2 µM and 22 µM, respectively. In addition, the EC50 in series [3] was 18.7 µM. In series [4], this molecule displayed a CC50 at 48 h of 24.1 µM. Moreover, in series [5], the selectivity ratio was 1.2.

As to `O=[N+]([O-])CC1c2cc([N+](=O)[O-])ccc2C=C(c2ccccc2)N1c1ccc(Cl)cc1` (stereo not drawn), the IC50 is 3.1 µM in series [1] and 3 µM in series [2]. In addition, the half-maximal effective concentration (EC50) in series [3] was 1.15 µM. Besides, the CC50 at 48 h in series [4] worked out at 26 µM. Further, in series [5], the selectivity ratio stood at 22.6. Also, half-maximal cytotoxicity in series [7] (CC50) was put at 24.9 µM.

Turning to `COc1ccc(C2=Cc3ccc(F)cc3C(CC(=O)C(C)O)N2c2ccc(O)cc2)cc1` (stereo not drawn), the IC50 came out at 25.2 µM in series [1] and 25 µM in series [2]. Moreover, in series [3], the EC50 was found to be 19.7 µM. Further, in series [4], the midpoint of cytotoxicity, the CC50 at 48 h, lay at 50.9 µM. For the same molecule, the selectivity ratio in series [5] worked out at 2.5.

Regarding `COc1ccc(C2=Cc3ccc(F)cc3C(CC(C)=O)N2c2ccc(O)cc2)cc1` (stereo not drawn), the IC50 stood at 12 µM in series [1] and 14 µM in series [2]. For the same molecule, the EC50 in series [3] was 21.4 µM. This molecule also yielded a 50% cytotoxic concentration (CC50) at 48 h in series [4] of 60.5 µM. Moreover, the selectivity ratio in series [5] is 2.8.

As for `COc1ccc(C2=Cc3ccc(F)cc3C(C[N+](=O)[O-])N2c2ccc(Cl)cc2)cc1` (stereo not drawn), the IC50 in series [1] amounted to 0.7 µM; in series [2] it was 0.8 µM. Besides, the concentration for a half-maximal effect (EC50) in series [3] was 0.03 µM. The same molecule returned a CC50 at 48 h in series [4] of 32.2 µM. In series [5], the selectivity ratio was 1070. Moreover, the inhibition at 10 µM in series [6] amounted to 91%. In series [7], this molecule yielded a CC50 of 20.3 µM.

As to `COc1ccc(C2=Cc3ccc([N+](=O)[O-])cc3C(CC(C)=O)N2c2ccc(C)cc2)cc1` (stereo not drawn), the IC50 in series [1] was 0.6 µM; in series [2], 0.65 µM. Further, the EC50 in series [3] is 26.3 µM. Moreover, half-maximal cytotoxicity in series [4] (CC50 at 48 h) was put at 10.6 µM. For the same molecule, in series [5], the selectivity ratio was 0.4. Also, the CC50 in series [7] worked out at 33.1 µM.

For `Cc1ccc(C2=Cc3ccccc3C(C[N+](=O)[O-])N2c2ccc(F)cc2)cc1` (stereo not drawn), in series [3], the EC50 turned out to be 16.5 µM. The molecule also registered a CC50 at 48 h in series [4] of 21.5 µM. Besides, in series [5], the selectivity ratio was 1.3. The molecule further displayed a CC50 in series [7] of 51.2 µM.

In the case of `COc1ccc(C2=Cc3ccc(F)cc3C(CC(=O)CO)N2c2ccc([N+](=O)[O-])cc2)cc1` (stereo not drawn), the IC50 in series [1] worked out at 0.82 µM; in series [2], 46.4 µM. Besides, in series [3], the EC50 was 10.4 µM. In addition, half-maximal cytotoxicity in series [4] (CC50 at 48 h) was put at 46.4 µM. Further, the selectivity ratio in series [5] is 4.4. In addition, the inhibition at 10 µM in series [6] was determined as 70.9%. The CC50 in series [7] is 57.1 µM.

The molecule `COc1ccc(C2=Cc3ccc(F)cc3C(CC(C)=O)N2c2ccc(C#N)cc2)cc1` (stereo not drawn) registered an IC50 in series [2] of 20 µM.

Regarding `COc1ccc(C2=Cc3ccc(OC)cc3C(C[N+](=O)[O-])N2c2ccccc2)cc1` (stereo not drawn), in series [3], the EC50 came to 10.5 µM. In series [4], this molecule yielded a half-maximal cytotoxic concentration (CC50) at 48 h of 29.4 µM. In series [5], the selectivity ratio amounted to 2.8. The molecule further displayed a CC50 in series [7] of 22.1 µM.

Regarding `COc1ccc(C2=Cc3ccc(F)cc3C(CC(=O)CO)N2c2ccc(C)cc2)cc1` (stereo not drawn), the IC50 in series [1] turned out to be 15.1 µM; in series [2], 14.1 µM. Also, the EC50 in series [3] was 28.4 µM. Besides, the CC50 at 48 h in series [4] is 23.7 µM. The selectivity ratio in series [5] turned out to be 0.8.

For the molecule `COc1ccc(C2=Cc3ccc(F)cc3C(CC(=O)CO)N2c2ccc(Cl)cc2)cc1` (stereo not drawn), the IC50 worked out at 17.9 µM in series [1] and 14.9 µM in series [2]. Further, in series [3], the EC50 came to 26.4 µM. In addition, in series [4], the CC50 at 48 h came out at 8.5 µM. Also, the selectivity ratio in series [5] turned out to be 0.3.

`O=[N+]([O-])CC1c2ccccc2C=C(c2ccccc2)N1c1ccccc1` (stereo not drawn): in series [3], the EC50 came to 15.6 µM. Also, half-maximal cytotoxicity in series [4] (CC50 at 48 h) was put at 10.3 µM. In addition, in series [5], the selectivity ratio amounted to 0.6. For the same molecule, it took 42.3 µM to reach half-maximal cytotoxicity in series [7] (CC50).

For the molecule `COc1ccc(C2=Cc3ccc(F)cc3C(CC(=O)C(C)O)N2c2ccc(C)cc2)cc1` (stereo not drawn), the values for the IC50 in series [1] and in series [2] were 10.6 µM and 12.7 µM, respectively. The same molecule returned a CC50 at 48 h in series [4] of 12.7 µM.

For the origin of these results see ChEMBL document CHEMBL3739256, “Design, Synthesis, and Biological Evaluation of 1,2-Dihydroisoquinolines as HIV-1 Integrase Inhibitors” (ACS Med Chem Lett, 2015).
